Measured values published in article PMC3322254 (Biochemical Pharmacology, 2012).

How the values were obtained:
[1] = target: T1, hA3AR (Homo sapiens, UniProt P0DMS8); experiment: Radioligand membrane binding assay with [125I]I-AB-MECA
T1 sequence (P0DMS8 1-318): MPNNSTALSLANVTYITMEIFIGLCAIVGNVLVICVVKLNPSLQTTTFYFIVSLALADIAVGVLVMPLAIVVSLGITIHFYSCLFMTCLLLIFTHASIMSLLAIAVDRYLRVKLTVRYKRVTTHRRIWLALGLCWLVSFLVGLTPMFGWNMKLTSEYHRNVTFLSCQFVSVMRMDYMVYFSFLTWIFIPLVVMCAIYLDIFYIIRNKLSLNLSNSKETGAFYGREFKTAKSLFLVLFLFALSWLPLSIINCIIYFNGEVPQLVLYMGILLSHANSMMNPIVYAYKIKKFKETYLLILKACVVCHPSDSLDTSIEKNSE
Summary of the method: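 Membranes came from CHO (hA1, hA3) or HEK293 (hA2A) cells, homogenized in 50 mM Tris-HCl pH 7.5 with 10 mM MgCl2, pelleted at 20,000 × g and stored at −80 °C with 3 units/ml adenosine deaminase. Protein was measured by Bradford. […] Ki values were obtained at each subtype.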

[2] = target: T1, hA3AR; experiment: Fluorescent ligand binding
Summary of the method: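 hA3AR-CHO cells were incubated in medium at 37 °C, 5% CO2. Preliminary screen: 1 h with conjugates at 1.5–20 μM or tracer at 10 nM. Saturation: tracer 2.5–250 nM for 1 h. Kinetics: 10 nM tracer, read from 5 min to 3 h, with dissociation started at 90 min by 10 μM non-fluorescent A3AR antagonist. Cells were EDTA-detached and read by flow cytometry; MFI was corrected for autofluorescence and converted to MESF using bead calibration.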

[3] = target: A2AAR (Homo sapiens, UniProt P29274); experiment: FCM binding of MRS5449 to HEK cells expressing the A2AAR
A2AAR, sequence (P29274 whole entry): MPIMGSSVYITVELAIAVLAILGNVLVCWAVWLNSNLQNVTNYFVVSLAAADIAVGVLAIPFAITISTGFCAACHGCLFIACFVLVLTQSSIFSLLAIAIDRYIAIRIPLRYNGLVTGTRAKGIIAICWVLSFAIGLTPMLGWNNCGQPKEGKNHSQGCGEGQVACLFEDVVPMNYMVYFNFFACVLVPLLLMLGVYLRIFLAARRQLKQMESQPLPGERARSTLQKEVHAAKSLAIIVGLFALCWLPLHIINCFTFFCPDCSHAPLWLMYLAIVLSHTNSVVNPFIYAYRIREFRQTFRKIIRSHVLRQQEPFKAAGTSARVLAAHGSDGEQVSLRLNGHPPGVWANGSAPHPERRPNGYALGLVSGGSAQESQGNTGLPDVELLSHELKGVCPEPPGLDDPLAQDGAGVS
Summary of the method: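 Stably transfected lines grew in DMEM/F12 (1:1) with 10% FBS, 2 mM L-glutamine and penicillin/streptomycin: A1AR CHO cells under 500 μg/ml hygromycin B, A2AAR HEK293 cells under 800 μg/ml G418. Cells were seeded about 400,000/well and grown 24 h at 37 °C, 5% CO2. At about 80% confluency the medium was refreshed and the fluorescent tracer added. Cells were then washed, detached with 0.2% EDTA and read by flow cytometry (488 nm excitation), with autofluorescence subtracted.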

Question: How did the Ki ([1]; read-out: A3 Ki, CHO cells stably expressing hA3AR, agonist radioligand [125I]I-AB-MECA) turn out when N=c1ccc2c(-c3ccc(C(=O)NCCCCCCn4cc(CCCC(=O)Nc5nc6ccc(Cl)cc6c6nc(-c7ccco7)nn56)nn4)cc3C(=O)O)c3ccc(N)c(S(=O)(=O)O)c3oc-2c1S(=O)(=O)O [Compound 9, 2-(6-Amino-3-iminio-4,5-disulfonato-3H-xanthen-9-yl)-5-((6-(4-(4-((9-chloro-2-(furan-2-yl)-[1,2,4]triazolo[1,5-c]quinazolin-5-yl)amino)-4-oxobutyl)-1H-1,2,3-triazol-1-yl)hexyl)carbamoyl)benzoate] was run?
Answer: Its Ki is 6.4 ± 2.5 nM.

Question: And the “selectivity for the A3AR” value ([1]; versus hA1 and hA2AARs, from radioligand Ki values)?
Answer: The value was “over 10 fold”.

Question: What about the “Nonspecific binding, % of total binding” value ([2]; 10 nM MRS5449, in presence of 10 μM MRS1220 or 10 μM Cl-IB-MECA or in control CHO cells) of the same molecule?
Answer: The value was “less than 1%”.

Question: What about the “fluorescence emission (MFI) of cell-bound ligand” value ([2]; preliminary FCM, 1 h, 37 °C, 1.5-20 μM for 1-6, 10 nM MRS5449) of the same molecule?
Answer: The value was “sufficiently high MFI”.

Question: And the “binding compared with the binding to the A3AR (expressed as 100%)” value [3]?
Answer: The value was 0.5%.
